Measurements as given in ChEMBL document CHEMBL4330063, “New naphthopyran analogues of LY290181 as potential tumor vascular-disrupting agents” (Eur J Med Chem, 2019).
The source made the active and inactive calls. The calls are words filed in the database; no cut-off is given here.

Assays:
518A2 [1] = test: Antiproliferative activity against human 518A2 cells after 72 hrs by MTT assay; format: functional, cell-based; details: for IC50: 518A2, 72 h
Method in brief: (§1)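 MTT read-out after 72 h of continuous exposure. Viability is expressed as percentage of viable cells relative to untreated controls. IC50 comes from dose-response curves. Values are means±SD of four independent experiments (two for some entries). DMSO was below 1%, with vehicle controls at equal DMSO. Precipitation was excluded spectrometrically and microscopically.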

HT-29 [2] = test: Antiproliferative activity against human HT-29 cells after 72 hrs by MTT assay; format: functional, cell-based; details: HT-29, 72 h; method in brief: as §1
A2780 = test: Antiproliferative activity against human A2780 cells after 72 hrs by SRB assay; format: functional, cell-based; details: A2780, 72 h
Method in brief: (§2)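 Ovarian A2780 and cisplatin-resistant A2780cis cells were exposed for 72 h and stained with SRB. IC50 comes from dose-response curves, as means±SD of three independent experiments. Final DMSO was below 1%, with matched vehicle controls.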

[3] = Antiproliferative activity against human A2780cis cells after 72 hrs by SRB assay; format: functional, cell-based; method in brief: as §2
DLD-1 = test: Antiproliferative activity against human DLD1 cells after 72 hrs by MTT assay; format: functional, cell-based; details: DLD-1, 72 h; method in brief: as §1
EA.hy 926 [4] = test: Antiproliferative activity against human EAhy926 cells after 72 hrs by MTT assay; format: functional, cell-based; details: EA.hy 926, 72 h; method in brief: as §1
PANC-1 = test: Antiproliferative activity against human PANC1 cells after 72 hrs by MTT assay; format: functional, cell-based; details: PANC-1, 72 h; method in brief: as §1
HCT-116 = test: Antiproliferative activity against human HCT116 cells after 72 hrs by MTT assay; format: functional, cell-based; details: HCT-116, 72 h; method in brief: as §1
[5] = Antiproliferative activity against human KB-V1/Vbl cells after 72 hrs by MTT assay; format: functional, cell-based; method in brief: as §1
[6] = Antiproliferative activity against human MCF7/Topo cells after 72 hrs by MTT assay; format: functional, cell-based; method in brief: as §1
EA.hy 926 [7] = test: Antiangiogenic activity against human EAhy926 cells assessed as inhibition of tube formation on matrigel at 100 nM after 24 hrs by light microscopic analysis; format: functional, cell-based
Method in brief: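 Ea.Hy926 endothelial hybrid cells were seeded on matrigel with compound and examined for tubular/cord-like network formation versus untreated controls. Viability under the same conditions was checked in parallel by MTT to exclude cytotoxic effects.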

EA.hy 926 [8] = test: Cytotoxicity against human EAhy926 cells at 100 nM after 24 hrs by MTT assay relative to control; format: cell-based; details: ea.hy 926, 24 h, 0.1 µM
HT-29 [9] = test: Cell cycle arrest in human HT-29 cells assessed as accumulation of cells at sub G1 phase at 100 nM after 24 hrs by propidium iodide staining-based flow cytometric analysis (reference value: 1.2 +/- 0.3%); format: functional
HT-29 [10] = test: Cell cycle arrest in human HT-29 cells assessed as accumulation of cells at sub G1 phase at 250 nM after 24 hrs by propidium iodide staining-based flow cytometric analysis (reference value: 1.2 +/- 0.3%); format: functional
HT-29 [11] = test: Cell cycle arrest in human HT-29 cells assessed as accumulation of cells at sub G1 phase at 350 nM after 24 hrs by propidium iodide staining-based flow cytometric analysis (reference value: 1.2 +/- 0.3%); format: functional
HT-29 [12] = test: Cell cycle arrest in human HT-29 cells assessed as accumulation of cells at G1 phase at 100 nM after 24 hrs by propidium iodide staining-based flow cytometric analysis (reference value: 75.1 +/- 1.1%); format: functional
HT-29 [13] = test: Cell cycle arrest in human HT-29 cells assessed as accumulation of cells at G1 phase at 250 nM after 24 hrs by propidium iodide staining-based flow cytometric analysis (reference value: 75.1 +/- 1.1%); format: functional
HT-29 [14] = test: Cell cycle arrest in human HT-29 cells assessed as accumulation of cells at G1 phase at 350 nM after 24 hrs by propidium iodide staining-based flow cytometric analysis (reference value: 75.1 +/- 1.1%); format: functional
HT-29 [15] = test: Cell cycle arrest in human HT-29 cells assessed as accumulation of cells at S phase at 100 nM after 24 hrs by propidium iodide staining-based flow cytometric analysis (reference value: 12.3 +/- 0.4%); format: functional
HT-29 [16] = test: Cell cycle arrest in human HT-29 cells assessed as accumulation of cells at S phase at 250 nM after 24 hrs by propidium iodide staining-based flow cytometric analysis (reference value: 12.3 +/- 0.4%); format: functional
HT-29 [17] = test: Cell cycle arrest in human HT-29 cells assessed as accumulation of cells at S phase at 350 nM after 24 hrs by propidium iodide staining-based flow cytometric analysis (reference value: 12.3 +/- 0.4%); format: functional
HT-29 [18] = test: Cell cycle arrest in human HT-29 cells assessed as accumulation of cells at G2/M phase at 100 nM after 24 hrs by propidium iodide staining-based flow cytometric analysis (reference value: 11.4 +/- 1.4%); format: functional
HT-29 [19] = test: Cell cycle arrest in human HT-29 cells assessed as accumulation of cells at G2/M phase at 250 nM after 24 hrs by propidium iodide staining-based flow cytometric analysis (reference value: 11.4 +/- 1.4%); format: functional
HT-29 [20] = test: Cell cycle arrest in human HT-29 cells assessed as accumulation of cells at G2/M phase at 350 nM after 24 hrs by propidium iodide staining-based flow cytometric analysis (reference value: 11.4 +/- 1.4%); format: functional
518A2 [21] = test: Induction of apoptosis in human 518A2 cells at 100 nM after 24 hrs by TUNEL assay relative to control; format: functional
Tubulin (Homo sapiens) = Tubulin (Homo sapiens) (UniProt P68371+Q9H4B7+P0DPH7+P68366+Q13509+Q71U36+P04350+Q3ZCM7+P07437+P68363+Q9BQE3+Q6PEY2+Q13885+Q9BVA1+Q9BUF5); test: Induction of microtubule disruption in human 518A2 cells at 100 nM after 3 hrs by DAPI staining-based fluorescence microscopic analysis; format: cell-based
Method in brief: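 Microtubule organization in 518A2 melanoma cells was checked by tubulin immunofluorescence staining after 3 h exposure to 100 nM, with DAPI as the nuclear counterstain. Images come from two independent experiments.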

Tubulin = Tubulin (Sus scrofa, UniProt P02554+P02550); test: Inhibition of porcine brain tubulin polymerization after 2 hrs
518A2 [22] = test: Effect on F-actin in human 518A2 cells assessed as thick stress fibers formation at 100 nM after 3 hrs by DAPI staining-based fluorescence microscopic analysis; format: cell-based
Method in brief: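 518A2 melanoma cells were treated with 100 nM for 3 h. Filamentous actin was fluorescence-labelled, nuclei were counterstained with DAPI, and the cells were imaged by fluorescence microscopy. Images come from two independent experiments.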

518A2 [23] = test: Antimigratory activity against human 518A2 cells at 50 nM after 48 hrs by wound healing assay; format: functional, cell-based
518A2 [24] = test: Induction of apoptosis in human 518A2 cells assessed as caspase-9 activity at 5 uM after 3.5 hrs by Caspase-Glo luminescence assay (reference value: 100 +/- 1.2%); format: functional
518A2 [25] = test: Induction of apoptosis in human 518A2 cells assessed as accumulation at subG1 phase; format: functional, cell-based
518A2 [26] = test: Induction of cell cycle arrest in human 518A2 cells; format: functional, cell-based
HT-29 [27] = test: Cell cycle arrest in human HT-29 cells assessed as accumulation of cells at G2/M phase after 24 hrs by propidium iodide staining-based flow cytometric analysis; format: functional

| IC50 (HT-29 [2]) [nM] | IC50 (A2780) [nM] | IC50 (DLD-1) [nM] | IC50 (PANC-1) [nM] | IC50 (HCT-116) [nM] | Compound | Activity (518A2 [1]) | IC50 (518A2 [1]) [nM] | IC50 [3] [nM] | IC50 (EA.hy 926 [4]) [nM] | IC50 [5] [nM] | IC50 [6] [nM] | Activity (EA.hy 926 [7]) | Activity (EA.hy 926 [8]) [%] | Activity (HT-29 [9]) [%] | Activity (HT-29 [10]) [%] | Activity (HT-29 [11]) [%] | Activity (HT-29 [12]) [%] | Activity (HT-29 [13]) [%] | Activity (HT-29 [14]) [%] | Activity (HT-29 [15]) [%] | other results |
| --- | --- | --- | --- | --- | --- | --- | --- | --- | --- | --- | --- | --- | --- | --- | --- | --- | --- | --- | --- | --- | --- |
| 176 | 17 | 32.3 | 19.5 | 47 | N#CC1=C(N)Oc2c(ccc3ccccc23)C1c1cc(F)cc(F)c1 (stereo not drawn) | Dose-dependent effect | 26.4 | 20.3 | 31.5 | 25.8 | 20.1 | Active | > 68 | 7.1 | 11.3 | 13.4 | 40.3 | 35.9 | 30.8 | 20.7 | Activity (HT-29 [16]): 19.2%; Activity (HT-29 [17]): 12.3%; Activity (HT-29 [18]): 31.8%; Activity (HT-29 [19]): 33.6%; Activity (HT-29 [20]): 43.5%; Activity (518A2 [21]): 67.5%; Activity (Tubulin (Homo sapiens)): Active; I50 (Tubulin): 9.6 µM; Activity (518A2 [22]): Active; Activity (518A2 [23]): Active; Activity (518A2 [24]): 133%; Activity (518A2 [25]): Active; Activity (518A2 [26]): inactive; Activity (HT-29 [27]): Dose-dependent effect |
| 46.9 | 18.7 | 33.7 | 12.5 | 44.3 | N#CC1=C(N)Oc2c(ccc3ccccc23)C1c1cccc([N+](=O)[O-])c1 (stereo not drawn) | Dose-dependent effect | 35.9 | 26 | 35.6 | 22.6 | 11.8 | Active | > 68 | 6.1 | 13 | 12.2 | 49.3 | 51.7 | 39.8 | 26.2 | Activity (HT-29 [16]): 22.4%; Activity (HT-29 [17]): 24.1%; Activity (HT-29 [18]): 18.4%; Activity (HT-29 [19]): 12.9%; Activity (HT-29 [20]): 23.9%; Activity (518A2 [21]): 61.4%; Activity (Tubulin (Homo sapiens)): Active; I50 (Tubulin): 7.1 µM; Activity (518A2 [22]): Active; Activity (518A2 [23]): Active; Activity (518A2 [24]): 114.7%; Activity (518A2 [25]): Active; Activity (518A2 [26]): inactive; Activity (HT-29 [27]): Dose-dependent effect |
